# Where no end group is shown, it is not given here.
# Tested on: HeLa cells
# Assay: Saporin cytosolic delivery, MTT lethality
# Type: cell-based
# Details: SAP 10, 20, 50 μg/ml alone, 60 min
# Outline: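 HeLa seeded at 1×10^4 cells/well and grown 24 h. Cells exposed to saporin, with or without vehicle peptide, for 1 h at 37 °C. After two PBS washes, cells kept in DMEM for 6 h at 37 °C. Viability read by MTT: formazan in DMSO at 490 nm, lethality calculated against untreated cells and cell-free blank.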
row,Substance,cell survival with saporin alone
1,"SAP: membrane-impermeable ribosome-inactivation protein, 28.6 kDa cargo",barely affected

# Tested on: not listed separately
# Assay: MTT cytotoxicity assay
# Type: cell-based
# Details: human, HeLa cells
# Outline: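 HeLa cells (1×10^4/well) grown 24 h, then exposed to serially diluted peptides for 1 h at 37 °C. Peptide removed; MTT added (5 mg/ml stock in PBS) in fresh medium for 4 h at 37 °C. Formazan dissolved in DMSO and read at 490 nm. Lethality = (Acon − A)/(Acon − Abl), using untreated cells and cell-free blank. IC50 from semilog curves, three independent measurements.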
row,Substance,IC50 at 1 h
1,ILILAAKLAKALKKEAKALK-NH2 [LP4],> 128 µM
2,ILILAAKLLKALKKEAKLLK-NH2 [LP3],12.5 µM
3,ILILAAKLLKLLKKELKLLK-NH2 [LP2],1.3 µM
4,ILILILAAKLAKALKKEAKALK-NH2 [LP5],13 µM
5,KLLKLLKKELKLLK-NH2 [LP1],> 128 µM
